IC50, MCC and MIC50 data for eight compounds are collected here from ChEMBL document CHEMBL1147740, “Synthesis and biological activity of isoxazolidinyl polycyclic aromatic hydrocarbons: potential DNA intercalators” (J Med Chem, 2006).

The subject of assay [1] is MOLT-3. Briefly: Cytotoxicity against MOLT3 Leukemia cells by MTS assay. It counts as functional, cell-based, Homo sapiens. The procedure, abridged:
(§1)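 MTS tetrazolium reduction assay; cells grown under optimal culture conditions for 20 h with compound at 10 to 500 µM or without it; MTS reagent then added for 1 h at 37 °C, humidified 5% CO2; absorbance read at 490 nm. Triplicate. IC50 is the concentration giving 50% reduction of absorbance.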

The test system of assay [2] is THP-1. Description: Cytotoxicity against THP1 Leukemia cells by MTS assay. It is filed as functional, cell-based, Homo sapiens. Particulars: thp-1. The procedure, abridged:
as §1
For orientation: Formazan colour is commonly taken as a measure of viable cells.

The test system of assay [3] is U-937. Briefly: Cytotoxicity against U937 Lymphoma cells by MTS assay. It is filed as functional, cell-based, Homo sapiens. The procedure, abridged: as §1
Assay [4] deals with Vero. Briefly: Cytotoxicity against normal vero kidney cells by MTS assay. It counts as functional, cell-based, Chlorocebus sabaeus. To be noted: vero. The procedure, abridged:
as §1

In assay [5] the test system is HEL. Briefly: Antiviral activity against HEL cells. It counts as functional, Homo sapiens. The procedure, abridged: (§2)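 Cytotoxicity scored as the concentration giving a microscopically detectable alteration of normal cell morphology in HEL, HeLa or Vero cells.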
The test system of assay [6] is Vero. Description: Antiviral activity against vero cells. It counts as functional, Chlorocebus sabaeus. The procedure, abridged:
as §2

In assay [7] the test system is HeLa. Description: Antiviral activity against HeLa cells. It is filed as functional, Homo sapiens. The procedure, abridged:
as §2

In assay [8] the test system is Human alphaherpesvirus 1. Description: Antiviral activity against herpes simplex virus 1 TK- KOS ACVr strain in HEL cells. It counts as functional. The procedure, abridged:
(§3)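 Minimum inhibitory concentration (µg/mL) needed to reduce virus-induced cytopathogenicity by 50%; HSV strains in HEL cells, Punta Toro virus in Vero cells.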

Assay [9] deals with Punta Toro virus. Description: Antiviral activity against Punta Toro virus in vero cells. It is filed as functional. The procedure, abridged: as §3
For assay [10], the system named is Human respirovirus 3. Briefly: Antiviral activity against Parainfluenza-3 virus in vero cells. It counts as functional. The procedure, abridged: (§4)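 Virus infection of Vero cell cultures. The endpoint is the minimum inhibitory concentration (µg/mL) that reduces virus-induced cytopathogenicity by 50%.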
Assay [11] has as its system Mammalian orthoreovirus 1. Description: Antiviral activity against Reovirus 1 in vero cells. It is filed as functional. The procedure, abridged:
as §4

Assay [12] concerns Sindbis virus. Briefly: Antiviral activity against Sindbis virus in vero cells. It counts as functional. The procedure, abridged: as §4
Assay [13] deals with Coxsackievirus B4. Briefly: Antiviral activity against Coxsackie virus B4 in vero cells. It is filed as functional. Particulars: Enterovirus B. The procedure, abridged: as §4
For assay [14], the system named is Respiratory syncytial virus. Description: Antiviral activity against Respiratory syncytial virus in HeLa cells. It is filed as functional. Particulars: human respiratory syncytial virus. The procedure, abridged:
(§5)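 Virus infection of HeLa cell cultures. The endpoint is the minimum inhibitory concentration (µg/mL) that reduces virus-induced cytopathogenicity by 50%.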

Assay [15] concerns Coxsackievirus B4. Description: Antiviral activity against Coxsackie virus B4 in HeLa cells. It counts as functional. To be noted: Enterovirus B. The procedure, abridged:
as §5

Assay [16] deals with Vesicular stomatitis virus. Briefly: Antiviral activity against Vesicular stomatitis virus in HeLa cells. It is filed as functional. The procedure, abridged: as §5
The subject of assay [17] is Human alphaherpesvirus 1. Description: Antiviral activity against Herpes simplex virus 1 KOS strain in HEL cells. It is filed as functional, Human herpesvirus 1 strain KOS. To be noted: Human alphaherpesvirus 1, KOS. The procedure, abridged:
as §3

For assay [18], the system named is Human alphaherpesvirus 2. Description: Antiviral activity against Herpes simplex virus 2 G strain in HEL cells. It is filed as functional. Particulars: Human alphaherpesvirus 2, G. The procedure, abridged:
as §3

Assay [19] relates to Vaccinia virus. Description: Antiviral activity against Vaccinia virus in HEL cells. It is filed as functional. To be noted: Orthopoxvirus vaccinia. The procedure, abridged: (§6)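 Virus infection of HEL cell cultures. The endpoint is the minimum inhibitory concentration (µg/mL) that reduces virus-induced cytopathogenicity by 50%.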
For assay [20], the system named is Vesicular stomatitis virus. Briefly: Antiviral activity against Vesicular stomatitis virus in HEL cells. It is filed as functional. The procedure, abridged: as §6
The mark [21] stands for this setting: Chlorocebus sabaeus, Vero, read-out: MCC.
[22] abbreviates: Homo sapiens, HeLa, read-out: MCC.
Where [23] appears, read: Punta Toro virus, read-out: MIC50.
The mark [24] stands for this setting: Homo sapiens, HEL, read-out: MCC.
The mark [25] stands for this setting: Human alphaherpesvirus 1, TK- KOS ACVr, read-out: MIC50.

Each structure is given as a SMILES string. pIC50: −log10 of the molar value. In brackets after ≈: the same amount, converted by molar mass. *1 amine or outer side, *2 acyl side, *3 side chain or, on linkers, in order; H or OH if unused. Where a SMILES comes first, the peptide text is derived from it. Bridges are numbered along the chain shown (N, C = ends). Roman numbers before positions name the chains, in order. [ ]: non-standard residue; d: D form. Actinocin(1to9) = Cc1c2oc3c(C)ccc(C(=O)[*:2])c3nc-2c(C(=O)[*:1])c(N)c1=O; NMeV = CN[C@H](C(=O)O)C(C)C; Sar = CNCC(=O)O

For `CN1O[C@H](CO)C[C@@H]1c1c2ccccc2cc2ccccc12` (relative stereo), the pIC50 (as a rule, the negative decadic logarithm of the IC50, by convention in mol/L) in assay [1] (Homo sapiens, MOLT-3) was less than 3.30.

For `CN1O[C@H](CO)C[C@@H]1c1cc2ccccc2c2ccccc12` (relative stereo), the pIC50 in assay [2] was 3.83; in assay [1] (molt-3) it was 3.89; in assay [3] (u-937) it was 3.81; in assay [4] it was 3.64. In addition, the MCC in [5] was found to be 400 µg/mL; in [6], 80 µg/mL; in assay [7], 80 µg/mL. In addition, the MIC50 was more than 80 µg/mL in assay [8] and 9.6 µg/mL (≈ 32.7 µM) in assay [9].

In the case of `Nc1ncnc2c1ncn2C[C@H](O)CO` [(S)-DHPA], the MCC in assay [6] (setting [21]) and in assay [7] (setting [22]) was more than 400 µg/mL throughout. Also, the MIC50 was 400 µg/mL (≈ 1910 µM) in assay [10]; 240 µg/mL (≈ 1150 µM) in assay [11]; more than 400 µg/mL in assay [12]; more than 400 µg/mL in assay [13]; more than 400 µg/mL in [9] (setting [23]); more than 400 µg/mL in assay [14]. Besides, the MIC50 in assay [15] and in assay [16] was more than 400 µg/mL in each case.

As to `Nc1nc2c(ncn2COCCO)c(=O)[nH]1` [ACYCLOVIR], the MCC in assay [5] (setting [24]) was more than 400 µg/mL. The MIC50 in assay [17] is 0.384 µg/mL (≈ 1.71 µM); in assay [18], 0.384 µg/mL (≈ 1.71 µM); in assay [19], more than 400 µg/mL; in [20] it was more than 400 µg/mL; in [8] (setting [25]) it was 48 µg/mL (≈ 213 µM).

For the compound `O=c1[nH]c(=O)n([C@H]2C[C@H](O)[C@@H](CO)O2)cc1/C=C/Br` [BRIVUDINE], the MCC in assay [5] (setting [24]), in assay [6] (setting [21]) and in assay [7] (setting [22]) was more than 400 µg/mL throughout. In addition, the MIC50 in assay [17] was 0.128 µg/mL (≈ 0.384 µM); in assay [18] it was 240 µg/mL (≈ 720 µM); in assay [19], 48 µg/mL (≈ 144 µM); in assay [20], more than 400 µg/mL; in assay [8] (setting [25]) it was more than 400 µg/mL; in [10] it was more than 400 µg/mL. Also, the MIC50 in assay [11], in [12], in assay [13], in assay [9] (setting [23]), in assay [14] and in assay [15] was more than 400 µg/mL each time. In addition, the MIC50 in [16] was more than 400 µg/mL.

Regarding `Cc1c2oc3c(C)ccc(C(=O)N[C@@H]4C(=O)N[C@H](C(C)C)C(=O)N5CCC[C@H]5C(=O)N(C)CC(=O)N(C)[C@@H](C(C)C)C(=O)O[C@@H]4C)c3nc-2c(C(=O)N[C@@H]2C(=O)N[C@H](C(C)C)C(=O)N3CCC[C@H]3C(=O)N(C)CC(=O)N(C)[C@@H](C(C)C)C(=O)O[C@@H]2C)c(N)c1=O` [DACTINOMYCIN] (I: T[dV]P[Sar][NMeV] / II: T[dV]P[Sar][NMeV]; ester I:1-I:C, II:1-II:C; linker I:N-II:N via Actinocin(1to9)), the pIC50 was more than 6.00 in assay [1] (Homo sapiens, MOLT-3) and more than 6.00 in [3] (Homo sapiens, U-937).

Regarding `Nc1nc2c(ncn2COC(CO)CO)c(=O)[nH]1` [GANCICLOVIR], the MCC in assay [5] (setting [24]) was more than 100 µg/mL. The MIC50 in [17] was 0.096 µg/mL (≈ 0.376 µM); in assay [18], 0.032 µg/mL (≈ 0.125 µM); in assay [19] it was more than 100 µg/mL; in assay [20] it was more than 100 µg/mL; in assay [8] (setting [25]) it was 0.48 µg/mL (≈ 1.88 µM).

Consider `NC(=O)c1ncn([C@@H]2O[C@H](CO)[C@@H](O)[C@H]2O)n1` [RIBAVIRIN], for which the MCC in assay [5] (setting [24]), in [6] (setting [21]) and in assay [7] (setting [22]) was more than 400 µg/mL in each case. The MIC50 is 240 µg/mL (≈ 983 µM) in [17]; more than 400 µg/mL in assay [18]; 80 µg/mL (≈ 328 µM) in assay [19]; 240 µg/mL (≈ 983 µM) in assay [20]; more than 400 µg/mL in assay [8] (setting [25]); 48 µg/mL (≈ 197 µM) in assay [10]. In addition, the MIC50 was 16 µg/mL (≈ 65.5 µM) in [11]; more than 400 µg/mL in [12]; more than 400 µg/mL in assay [13]; 80 µg/mL (≈ 328 µM) in assay [9] (setting [23]); 9.6 µg/mL (≈ 39.3 µM) in assay [14]; 9.6 µg/mL (≈ 39.3 µM) in [15]. Moreover, the MIC50 in assay [16] was found to be 16 µg/mL (≈ 65.5 µM).
